Source: ChEMBL document CHEMBL4190330, “Discovery of Potent and Selective A2A Antagonists with Efficacy in Animal Models of Parkinson's Disease and Depression” (ACS Med Chem Lett, 2017)
Values after ≈ are worked out from the molar mass of the structure shown. Active and inactive are the calls of the source. The calls are words filed in the database; no cut-off is given here.

Tests used:
Cytochrome P450 3A4 = Cytochrome P450 3A4 (Homo sapiens, UniProt P08684); assay: Inhibition of CYP3A4 (unknown origin); format: ADME
Cytochrome P450 3A4, sequence (P08684 whole entry): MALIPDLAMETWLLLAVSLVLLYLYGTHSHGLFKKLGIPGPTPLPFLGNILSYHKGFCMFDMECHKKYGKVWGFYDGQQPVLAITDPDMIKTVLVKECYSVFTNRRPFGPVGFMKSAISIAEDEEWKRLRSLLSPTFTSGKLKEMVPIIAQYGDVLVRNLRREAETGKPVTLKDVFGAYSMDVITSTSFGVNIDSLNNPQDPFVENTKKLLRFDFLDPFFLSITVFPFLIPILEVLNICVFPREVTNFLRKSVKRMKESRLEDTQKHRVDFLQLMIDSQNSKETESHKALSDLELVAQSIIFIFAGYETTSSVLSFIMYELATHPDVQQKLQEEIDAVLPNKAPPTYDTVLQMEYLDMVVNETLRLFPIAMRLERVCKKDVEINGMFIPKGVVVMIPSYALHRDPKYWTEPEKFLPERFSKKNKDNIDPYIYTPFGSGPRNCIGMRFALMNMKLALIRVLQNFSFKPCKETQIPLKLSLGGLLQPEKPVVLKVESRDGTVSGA

Rattus norvegicus = assay: Anti-parkinson's activity in po dosed 6-OHDA-lesioned Wistar rat assessed as increase in L-DOPA induced contralateral rotations measured up to 2 hrs; format: functional
Summary of the method: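 6-OHDA-lesioned rats given oral test doses; L-DOPA 4 mg/kg ip; contralateral rotations recorded up to 2 h, dosing 60 min prior; mean ± SEM, n=6-7; compared with L-DOPA-alone group.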

[1] = Protein binding in human plasma; format: ADME, cell-free; conditions: read-out: PPB (converted)
[2] = Metabolic stability in mouse liver microsomes assessed as metabolic rate; format: ADME, microsome
Summary of the method: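 Liver microsomes (mouse, rat, dog, human) at 0.125 mg/mL protein; metabolic rate expressed as nmol/min/mg.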

Cytochrome P450 2D6 = Cytochrome P450 2D6 (Homo sapiens, UniProt P10635); assay: Inhibition of CYP2D6 (unknown origin); format: ADME
Cytochrome P450 2D6, sequence (P10635 whole entry): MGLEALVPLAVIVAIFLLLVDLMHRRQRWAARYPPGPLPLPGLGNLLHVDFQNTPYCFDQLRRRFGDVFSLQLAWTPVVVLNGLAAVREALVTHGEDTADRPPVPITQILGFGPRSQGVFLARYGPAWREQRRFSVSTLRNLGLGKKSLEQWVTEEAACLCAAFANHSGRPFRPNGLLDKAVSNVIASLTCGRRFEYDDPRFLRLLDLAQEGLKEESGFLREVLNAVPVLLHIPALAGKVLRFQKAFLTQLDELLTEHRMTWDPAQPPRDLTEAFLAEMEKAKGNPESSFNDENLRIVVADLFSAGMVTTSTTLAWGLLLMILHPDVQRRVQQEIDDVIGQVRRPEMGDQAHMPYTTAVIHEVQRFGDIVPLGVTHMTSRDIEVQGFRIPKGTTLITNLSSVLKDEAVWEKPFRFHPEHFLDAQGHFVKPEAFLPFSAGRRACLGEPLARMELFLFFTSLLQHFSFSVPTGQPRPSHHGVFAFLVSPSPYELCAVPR

[3] = Solubility of the compound at pH 2; format: physicochemical; conditions: buffer
[4] = molecular target: T1, Adenosine receptor A1 (Homo sapiens) (UniProt P30542); assay: Antagonist activity at human adenosine A1 receptor expressed in HEK293 cell membranes assessed as inhibition of CPA/forskolin-induced cAMP level at 10 uM pretreated for 15 mins followed by agonist addition for 15 mins and subsequent forskolin stimulation measured after 30 mins by HTRF assay; format: functional, cell-based
T1 sequence (whole entry): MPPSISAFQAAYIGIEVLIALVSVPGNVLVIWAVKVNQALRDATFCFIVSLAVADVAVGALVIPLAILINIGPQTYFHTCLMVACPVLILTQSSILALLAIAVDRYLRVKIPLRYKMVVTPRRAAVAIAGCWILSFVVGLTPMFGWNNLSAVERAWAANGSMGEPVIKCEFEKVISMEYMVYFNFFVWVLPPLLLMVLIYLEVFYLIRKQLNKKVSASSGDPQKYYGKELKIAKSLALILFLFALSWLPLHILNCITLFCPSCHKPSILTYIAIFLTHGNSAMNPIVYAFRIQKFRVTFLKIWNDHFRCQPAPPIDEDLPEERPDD
Summary of the method: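 HTRF cAMP functional assay on the human receptor isoform, run in triplicate at 12 concentrations with a top concentration of 10 µM, in two independent experiments. Inhibition at 10 µM is recorded where no Ki could be derived.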

[5] = Solubility of the compound at pH 7.4; format: physicochemical; conditions: buffer

- IC50 (Cytochrome P450 3A4): > 10 µM
- fraction unbound [1]: 0.15
- Drug metabolism [2]: 0.08 nmol/min/mg
- IC50 (Cytochrome P450 2D6): > 10 µM
- solubility [3]: > 2000 µM
- inhibition [4]: inactive
- solubility [5]: 17 µM (≈ 9.67 µg/mL)
Compound: COCCOc1ccc(N2CCN(CCn3c(=O)n(C)c4c3nc(N)n3nc(-c5nccs5)nc43)CC2)cc1F
- Activity (Rattus norvegicus): Dose-dependent effect
- ED50 (Rattus norvegicus): 1.2 mg/kg
